From ChEMBL document CHEMBL6127098, “Discovery of Oral Degraders of the ROS1 Fusion Protein with Potent Activity against Secondary Resistance Mutations” (J Med Chem, 2024)
Blank lines part the entries; values can stand above or below the molecule they belong to. Activity calls are given as the source filed them. No cut-off for these calls is given here.

Assays:
[1] = test system: BaF3; experiment: PROTAC activity at CRBN/ROS1 in mouse BaF3 cells assessed as maximum ROS1 degradation by immunoblotting assay relative to control; assay type: cell-based
Method in brief: (§1)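 IL-3-independent Ba/F3 cells expressing CD74-ROS1 variants were treated with compound. ROS1 and phospho-ROS1 were quantified by capillary immunoassay (WES) in duplicate experiments. DC50 is the concentration that lowers ROS1 or p-ROS1 by 50%; Dmax is the maximal degradation.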

[2] = PROTAC activity at CRBN/ROS1 in mouse BaF3 cells assessed as ROS1 degradation by immunoblotting assay; assay type: cell-based; method in brief: as §1
[3] = test system: BaF3; experiment: Antiproliferative activity against mouse BaF3 cells expressing CD74-ROS1 incubated for 72 hrs by Alamar blue reagent based plate reader assay; assay type: functional, cell-based; settings: BaF3, 72 h
Method in brief: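 Ba/F3 cells stably expressing CD74- or SLC34A2-ROS1 fusions (wild type or mutant), made by retroviral transduction, selected with puromycin, and grown without IL-3 for ≥2 weeks. Alamar Blue added for 4 h. IC50 from sigmoidal nonlinear regression; mean ± SD of triplicate experiments.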

[4] = test system: BaF3; experiment: Antiproliferative activity against mouse BaF3 cells harboring ROS1 G2032R mutant incubated for 72 hrs by Alamar blue reagent based plate reader assay; settings: BaF3, 72 h
[5] = Inhibition of ROS1-V2098I mutant/SLC34A2 (unknown origin) expressed in mouse BaF3 cells; assay type: cell-based, Homo sapiens
[6] = Inhibition of ROS1-S1986F-G2032R-L2086F mutant/CD74 (unknown origin) expressed in mouse BaF3 cells; assay type: cell-based, Homo sapiens
[7] = test system: BaF3; experiment: Induction of ROS1 G2032R degradation in mouse BaF3 cells assessed as reduction in ROS1 level by Western blotting analysis; assay type: cell-based; method in brief: as §1
[8] = Induction of LTK (unknown origin) degradation by Western blotting analysis; design: species or system Homo sapiens
[9] = test system: BaF3; experiment: Induction of ROS1 degradation in mouse BaF3 cells assessed as reduction in p-ROS1 level by Western blotting analysis; assay type: cell-based; method in brief: as §1
[10] = test system: NCI-H2228; experiment: Induction of FAK degradation in human NCI-H2228 cells at 100 nM incubated for 24 hrs by proteomics analysis; assay type: cell-based
Method in brief: (§2)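 Lysates in RIPA with protease/phosphatase inhibitors, protein measured by BCA, trypsin-digested and TMT-labelled. Relative abundance taken as the ratio of TMT reporter ions in degrader-treated versus inhibitor-treated cells.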

[11] = test system: BaF3; experiment: Induction of ROS1 D2033N degradation in mouse BaF3 cells assessed as reduction in p-ROS1 level by Western blotting analysis; assay type: cell-based; method in brief: as §1
[12] = test system: BaF3; experiment: Induction of ROS1 degradation in mouse BaF3 cells assessed as reduction in ROS1 level by Western blotting analysis; assay type: cell-based; method in brief: as §1
[13] = test system: BaF3; experiment: Induction of ROS1 G2032R/F2075V degradation in mouse BaF3 cells assessed as reduction in p-ROS1 level by Western blotting analysis; assay type: cell-based; method in brief: as §1
[14] = Induction of ERBB4 (unknown origin) degradation by Western blotting analysis; design: species or system Homo sapiens
[15] = Induction of FLT3 (unknown origin) degradation by Western blotting analysis; design: species or system Homo sapiens
[16] = test system: NCI-H2228; experiment: Induction of ALK degradation in human NCI-H2228 cells at 100 nM incubated for 24 hrs by proteomics analysis; assay type: cell-based; method in brief: as §2
[17] = test system: BaF3; experiment: Induction of ROS1 D2033N degradation in mouse BaF3 cells assessed as reduction in ROS1 level by Western blotting analysis; assay type: cell-based; method in brief: as §1
[18] = molecular target: Proto-oncogene tyrosine-protein kinase ROS (Homo sapiens, UniProt P08922); experiment: Induction of ROS1 (unknown origin) degradation by Western blotting analysis
Method in brief: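 Ba/F3 cells stably expressing CD74-ROS1 (retroviral transduction, puromycin-selected, IL-3 withdrawn at least 2 weeks before use) were grown in RPMI with 10% FBS and treated with compound diluted from DMSO stock in RPMI. Total ROS1 and p-ROS1 were quantified by WES capillary immunoblot in duplicate experiments. DC50 is the concentration that reduces protein by 50%, and Dmax is the maximal degradation.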

[19] = molecular target: CD74-ROS1 (Homo sapiens, UniProt P08922); experiment: Inhibition of ROS1/CD74 (unknown origin) expressed in mouse BaF3 cells; assay type: cell-based
[20] = test system: BaF3; experiment: Induction of ROS1 L2026M degradation in mouse BaF3 cells assessed as reduction in ROS1 level by Western blotting analysis; assay type: cell-based; method in brief: as §1
[21] = test system: NCI-H2228; experiment: Induction of FER degradation in human NCI-H2228 cells at 100 nM incubated for 24 hrs by proteomics analysis; assay type: cell-based; method in brief: as §2
[22] = Induction of CLK1 (unknown origin) degradation by Western blotting analysis; design: species or system Homo sapiens
[23] = test system: BaF3; experiment: Induction of ROS1 G2032R degradation in mouse BaF3 cells assessed as reduction in p-ROS1 level by Western blotting analysis; assay type: cell-based; method in brief: as §1
[24] = test system: BaF3; experiment: Induction of ROS1 G2032R/F2075V degradation in mouse BaF3 cells assessed as reduction in ROS1 level by Western blotting analysis; assay type: cell-based; method in brief: as §1
[25] = test system: BaF3; experiment: Induction of ROS1 L2026M degradation in mouse BaF3 cells assessed as reduction in p-ROS1 level by Western blotting analysis; assay type: cell-based; method in brief: as §1
[26] = Inhibition of ROS1-G2032R-F2075C mutant/SLC34A2 (unknown origin) expressed in mouse BaF3 cells; assay type: cell-based, Homo sapiens

Chain of Proto-oncogene tyrosine-protein kinase ROS (P08922 whole entry): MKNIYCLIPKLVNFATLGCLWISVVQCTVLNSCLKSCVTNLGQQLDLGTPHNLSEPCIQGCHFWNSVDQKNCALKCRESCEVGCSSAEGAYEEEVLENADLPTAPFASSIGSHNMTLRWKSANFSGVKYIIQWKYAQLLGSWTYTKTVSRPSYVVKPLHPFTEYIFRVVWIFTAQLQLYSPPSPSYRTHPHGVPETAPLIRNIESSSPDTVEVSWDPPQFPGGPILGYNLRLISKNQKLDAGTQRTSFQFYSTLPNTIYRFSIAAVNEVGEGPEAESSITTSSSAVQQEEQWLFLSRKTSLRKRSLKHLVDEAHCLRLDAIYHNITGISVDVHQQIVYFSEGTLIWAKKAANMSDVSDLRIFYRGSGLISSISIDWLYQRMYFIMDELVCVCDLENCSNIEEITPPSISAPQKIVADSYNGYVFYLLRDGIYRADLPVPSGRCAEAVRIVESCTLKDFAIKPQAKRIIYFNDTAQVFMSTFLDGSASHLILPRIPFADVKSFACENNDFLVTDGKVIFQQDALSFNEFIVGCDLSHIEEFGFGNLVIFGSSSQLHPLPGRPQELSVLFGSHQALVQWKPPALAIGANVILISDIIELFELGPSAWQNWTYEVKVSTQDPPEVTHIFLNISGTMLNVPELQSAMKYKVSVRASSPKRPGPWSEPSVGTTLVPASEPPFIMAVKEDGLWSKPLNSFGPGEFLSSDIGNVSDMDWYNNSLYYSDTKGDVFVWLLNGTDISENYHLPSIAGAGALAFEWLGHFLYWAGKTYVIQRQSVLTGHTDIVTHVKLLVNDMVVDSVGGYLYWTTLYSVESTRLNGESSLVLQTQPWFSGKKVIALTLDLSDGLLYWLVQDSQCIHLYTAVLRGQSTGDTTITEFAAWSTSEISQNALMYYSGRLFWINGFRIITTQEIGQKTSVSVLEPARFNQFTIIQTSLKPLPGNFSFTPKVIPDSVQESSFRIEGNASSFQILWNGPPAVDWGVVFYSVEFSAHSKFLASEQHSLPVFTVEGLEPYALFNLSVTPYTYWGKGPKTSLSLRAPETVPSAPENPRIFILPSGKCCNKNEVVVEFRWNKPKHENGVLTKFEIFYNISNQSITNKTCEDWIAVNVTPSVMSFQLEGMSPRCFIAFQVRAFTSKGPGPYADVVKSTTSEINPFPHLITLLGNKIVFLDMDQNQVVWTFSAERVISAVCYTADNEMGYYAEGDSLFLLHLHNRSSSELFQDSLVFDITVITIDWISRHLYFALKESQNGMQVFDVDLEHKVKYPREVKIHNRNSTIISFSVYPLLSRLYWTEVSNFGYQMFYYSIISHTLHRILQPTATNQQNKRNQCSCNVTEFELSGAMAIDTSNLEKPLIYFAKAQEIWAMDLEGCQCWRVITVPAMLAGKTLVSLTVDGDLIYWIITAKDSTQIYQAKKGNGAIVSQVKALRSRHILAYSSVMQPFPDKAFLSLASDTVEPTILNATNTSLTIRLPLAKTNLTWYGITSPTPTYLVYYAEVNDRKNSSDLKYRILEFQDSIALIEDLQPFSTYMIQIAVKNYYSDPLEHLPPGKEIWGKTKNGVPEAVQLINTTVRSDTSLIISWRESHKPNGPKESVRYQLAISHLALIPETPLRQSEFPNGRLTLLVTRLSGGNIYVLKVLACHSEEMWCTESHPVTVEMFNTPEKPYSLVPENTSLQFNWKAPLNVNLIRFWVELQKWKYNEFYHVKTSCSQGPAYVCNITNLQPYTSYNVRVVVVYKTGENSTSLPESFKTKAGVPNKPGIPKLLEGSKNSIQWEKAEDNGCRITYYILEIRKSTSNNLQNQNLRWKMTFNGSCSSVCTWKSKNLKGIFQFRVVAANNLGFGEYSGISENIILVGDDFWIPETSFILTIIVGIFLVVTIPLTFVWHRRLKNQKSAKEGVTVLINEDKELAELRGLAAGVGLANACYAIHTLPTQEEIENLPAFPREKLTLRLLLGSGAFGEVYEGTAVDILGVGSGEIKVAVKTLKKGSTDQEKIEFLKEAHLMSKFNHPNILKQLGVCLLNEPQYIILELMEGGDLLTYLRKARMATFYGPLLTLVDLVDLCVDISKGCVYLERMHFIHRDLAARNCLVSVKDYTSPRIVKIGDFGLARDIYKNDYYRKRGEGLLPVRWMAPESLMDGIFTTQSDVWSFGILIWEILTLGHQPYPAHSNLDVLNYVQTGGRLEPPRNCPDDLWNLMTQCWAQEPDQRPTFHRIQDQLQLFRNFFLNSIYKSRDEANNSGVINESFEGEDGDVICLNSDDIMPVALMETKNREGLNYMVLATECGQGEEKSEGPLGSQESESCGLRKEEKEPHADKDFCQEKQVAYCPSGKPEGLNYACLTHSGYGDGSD
Chain of CD74-ROS1 (P04233 whole entry): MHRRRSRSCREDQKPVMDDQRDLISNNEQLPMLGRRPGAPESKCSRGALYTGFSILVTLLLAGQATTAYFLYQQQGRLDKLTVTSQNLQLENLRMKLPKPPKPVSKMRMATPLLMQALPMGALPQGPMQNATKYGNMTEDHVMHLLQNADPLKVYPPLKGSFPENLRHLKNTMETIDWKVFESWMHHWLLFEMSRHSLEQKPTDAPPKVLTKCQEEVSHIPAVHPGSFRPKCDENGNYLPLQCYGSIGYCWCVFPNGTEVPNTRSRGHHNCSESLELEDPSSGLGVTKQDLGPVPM
Chain of CD74-ROS1 (P08922 whole entry): as the sequence (P08922 whole entry) above

- DC50 [2]: 56 nM
- IC50 [3]: 41 nM
- IC50 [4]: 244 nM
SMILES: COc1cc(N2CCC(N3CCN(CC4CN(c5cccc6c5C(=O)N(C5CCC(=O)NC5=O)C6=O)C4)CC3)CC2)ccc1Nc1ncc(Cl)c(Nc2ccccc2P(C)(C)=O)n1 (stereo unspecified)
- Emax [1]: 79%

- DC50 [2]: 45 nM
SMILES: Cc1cc(Nc2ncc(Cl)c(Nc3ccccc3S(=O)(=O)C(C)C)n2)c(OC(C)C)cc1C1CCN(C2CCN(C3CN(c4ccc5c(c4)C(=O)N(C4CCC(=O)NC4=O)C5=O)C3)CC2)CC1 (stereo unspecified)

- DC50 [2]: 108 nM
- IC50 [3]: 113 nM
- IC50 [4]: 1040 nM
SMILES: COc1cc(N2CCC(N3CCN(C4CN(c5cccc6c5C(=O)N(C5CCC(=O)NC5=O)C6=O)C4)CC3)CC2)ccc1Nc1ncc(Cl)c(Nc2ccccc2P(C)(C)=O)n1 (stereo unspecified)
- Emax [1]: 77%

- IC50 [5]: 1.5 nM
- IC50 [6]: > 2000 nM
SMILES: C[C@H]1Oc2cc(cnc2N)-c2c(nn(C)c2C#N)CN(C)C(=O)c2ccc(F)cc21 [LORLATINIB]

- DC50 [2]: 11 nM
- IC50 [3]: 9.5 nM
SMILES: COc1cc(N2CCN(CC3CCN(c4ccc5c(c4)CN(C4CCC(=O)NC4=O)C5=O)CC3)CC2)ccc1Nc1ncc(Cl)c(Nc2ccccc2P(C)(C)=O)n1 (stereo unspecified)
- Emax [1]: 93%

- DC50 [2]: 6 nM
- IC50 [3]: 11.2 nM
- IC50 [4]: 87 nM
SMILES: COc1cc(N2CCC(N3CCN(CC4CCN(c5cccc6c5C(=O)N(C5CCC(=O)NC5=O)C6=O)CC4)CC3)CC2)ccc1Nc1ncc(Cl)c(Nc2ccccc2P(C)(C)=O)n1 (stereo unspecified)
- Emax [1]: 99%

- IC50 [6]: > 2000 nM
SMILES: COc1cc(N2CCC(N3CCN(C)CC3)CC2)ccc1Nc1ncc(Cl)c(Nc2ccccc2P(C)(C)=O)n1 [BRIGATINIB]

- DC50 [8]: > 1000 nM
- DC50 [2]: 3.8 nM
- DC50 [14]: > 1000 nM
- DC50 [15]: > 1000 nM
- DC50 [18]: 3.8 nM
- IC50 [19]: 1.6 nM
- DC50 [22]: > 1000 nM
SMILES: COc1cc(N2CCC(N3CCN(CC4CCN(c5ccc6c(c5)CN(C5CCC(=O)NC5=O)C6=O)CC4)CC3)CC2)ccc1Nc1ncc(Cl)c(Nc2ccccc2P(C)(C)=O)n1 (stereo unspecified)
- Activity [7]: Dose-Dependent Effect
- Activity [9]: Dose-Dependent Effect
- Activity [10]: Active
- Activity [11]: Dose-Dependent Effect
- Activity [12]: Dose-Dependent Effect
- Activity [13]: Dose-Dependent Effect
- Activity [16]: Active
- Activity [17]: Dose-Dependent Effect
- Activity [20]: Dose-Dependent Effect
- Activity [21]: Active
- Activity [23]: Dose-Dependent Effect
- Activity [24]: Dose-Dependent Effect
- Activity [25]: Dose-Dependent Effect

- IC50 [6]: > 2000 nM
- IC50 [26]: > 2000 nM
SMILES: C[C@H]1CNC(=O)c2cnn3ccc(nc23)N[C@H](C)c2cc(F)ccc2O1 [REPOTRECTINIB]
